Data set [1] addresses T1, Signal transducer and activator of transcription 3 (Homo sapiens, UniProt P40763). To be noted: 2.5 to 5 uM.
Data set [2] is described as follows: Terminal half life in Sprague-Dawley rat plasma at 1 mg/kg, iv measured after 24 hrs by UPLC analysis. It is filed as ADME, organism-based. To be noted: read-out: beta t1/2 (converted). The method in brief: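 Rats dosed i.v. or p.o. Plasma concentrations followed from 2 min to 24 h after dosing. The bioanalytical method was validated to FDA guidelines for selectivity, linearity, LLOQ, accuracy, precision, recovery, matrix effect and stability.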

The subject of data set [3] is MDA-MB-231. The experiment in a line: Induction of SHP-1 expression in human MDA-MB-231 cells at 2.5 to 10 uM after 12 hrs by immunoblot analysis. Format: functional, cell-based. The method in brief: (§1)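 MDA-MB-231 cells at 60–80% confluence were treated 12 h with 10% FBS at 2.5-10 µM or 2.5-5 µM, against a DMSO control. Whole-cell lysates were immunoblotted, with bands quantified as percent of control.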
(Immunoblotting shows a protein as a band on a membrane.)

A short description of data set [4]: Antiproliferative activity against human UW288-1 cells after 24 hrs by MTT assay. Format: functional, cell-based. The conditions noted are these: UW288-1, 24 h. The method in brief: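 Cells were seeded at 3000 per well and incubated 24 h at 37 °C. Compounds were added in triplicate with 10% FBS: 0.1-10 or 0.1-20 µM for cancer lines, 3.125-400 µM for MCF-10A. Viability was read by MTT absorbance at 595 nm, with IC50 fitted from the curves. DMSO stocks were 20 mM.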
(In general: Tetrazolium assays rely on reduction of a dye to a coloured formazan, in cell work by metabolically active cells.)

Data set [5] deals with Mus musculus. The experiment in a line: Acute toxicity in ICR mouse assessed as mortality at 200 to 1000 mg/kg, ip measured up to 2 weeks post-treatment. Format: organism-based. To be noted: in vivo, 336 h. The method in brief:
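ICR mice of both sexes, 7 weeks old, randomized into groups of 10. Each received a single intraperitoneal dose at 200, 400, 600, 800 or 1000 mg/kg.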

In data set [6] the test system is MDA-MB-231. The experiment in a line: Induction of apoptosis in human MDA-MB-231 cells assessed as increase in cleaved caspase level at 2.5 to 5 uM after 12 hrs by immunoblot analysis. Format: functional, cell-based. A digest of the protocol:
as §1

Data set [7] relates to CCRF S-180. Briefly: Antiproliferative activity against mouse S180 cells after 24 hrs by MTT assay. To be noted: CCRF S-180, 24 h.
Data set [8] deals with T2, Signal transducer and activator of transcription 1-alpha/beta (Homo sapiens) (UniProt P42224).
T2 sequence (whole entry): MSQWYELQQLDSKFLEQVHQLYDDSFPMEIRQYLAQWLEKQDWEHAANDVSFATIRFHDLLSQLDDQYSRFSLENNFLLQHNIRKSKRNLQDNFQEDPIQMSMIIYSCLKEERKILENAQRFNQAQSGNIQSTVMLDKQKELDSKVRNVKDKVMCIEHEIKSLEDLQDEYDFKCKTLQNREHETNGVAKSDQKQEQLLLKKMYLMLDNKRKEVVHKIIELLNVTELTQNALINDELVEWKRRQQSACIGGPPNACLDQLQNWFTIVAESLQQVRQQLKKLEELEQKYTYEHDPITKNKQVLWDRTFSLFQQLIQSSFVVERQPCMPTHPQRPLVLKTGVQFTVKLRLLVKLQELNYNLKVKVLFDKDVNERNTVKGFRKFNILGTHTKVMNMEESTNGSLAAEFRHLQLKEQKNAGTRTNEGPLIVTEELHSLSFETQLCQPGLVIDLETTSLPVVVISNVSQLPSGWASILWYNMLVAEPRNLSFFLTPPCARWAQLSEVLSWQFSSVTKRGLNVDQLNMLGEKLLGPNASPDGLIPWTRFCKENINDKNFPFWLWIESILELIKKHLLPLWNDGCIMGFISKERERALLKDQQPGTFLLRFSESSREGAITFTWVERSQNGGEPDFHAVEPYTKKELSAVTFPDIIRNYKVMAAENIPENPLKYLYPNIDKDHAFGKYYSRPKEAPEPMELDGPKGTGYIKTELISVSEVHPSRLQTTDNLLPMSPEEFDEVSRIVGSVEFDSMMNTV
Briefly: Inhibition of STAT1 in human MDA-MB-231 cells assessed as reduction in IFN-gamma-induced STAT1-STAT1 DNA binding activity at 2.5 to 10 uM preincubated for 2 hrs followed by IFN-gamma stimulation measured after 30 mins by EMSA. Format: cell-based. The method in brief: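 Serum-starved MDA-MB-231 cells were preincubated with compound, stimulated with IFN-γ 50 ng/mL, and then nuclear extracts were taken for EMSA with biotin-labeled probe.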
For orientation: Mobility shift assays separate free from complexed probe on a gel.

A short description of data set [9]: Cmax in Sprague-Dawley rat plasma at 1 mg/kg, iv measured after 24 hrs by UPLC analysis. It is filed as ADME, organism-based. Details: dose 1 mg/kg, route intravenous. The method in brief:
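Rat plasma sampled from 2 min to 24 h after a single i.v. (1 mg/kg) or p.o. (10 mg/kg) dose. Parameters were derived from the concentration-time profiles. The bioanalytical method was validated to FDA guidelines for selectivity, linearity, LLOQ, accuracy, precision, recovery, matrix effect and stability.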

Data set [10] is described as follows: Selectivity ratio of IC50 for human MCF-10A cells to IC50 for human MDA-MB-231 cells. The method in brief: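 MTT viability assay. MCF-10A was grown in RPMI-1640 and MDA-MB-231 in DMEM, each with 10% FBS. Cells were seeded at 3000 per well and left 24 h at 37 °C. Compound was then added in triplicate with 10% FBS, at 0.1-10 µM for the cancer cells and 3.125-400 µM for MCF-10A. Absorbance was read at 595 nm. The ratio is IC50 for MCF-10A over IC50 for MDA-MB-231.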

The subject of data set [11] is MDA-MB-231. The experiment in a line: Anticancer activity against human MDA-MB-231 cells xenografted in BALB/c nude mouse assessed as reduction in tumor volume at 10 mg/kg, po qd administered for 32 days. Format: functional. Details: scale not given: the % may be the effect or the level left. The method in brief:
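Female athymic BALB/c nude mice, 6 weeks old, bearing s.c. flank MDA-MB-231 xenografts (5 x 10^6 cells). Dosing began at about 100 mm3 tumor volume; 8 mice per group, one tumor each. Drug was given orally in saline, with a saline vehicle control, for 32 days. Caliper L and W measured every other day; volume = 0.5236×L×W².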

In data set [12] the test system is Mus musculus. Briefly: Toxicity in BALB/c nude mouse xenografted with […] S180 cells assessed as body weight loss at 5 mg/kg, po after 21 days relative to vehicle control. It is filed as organism-based. The conditions noted are these: in vivo, 504 h.
The test system of data set [13] is CCRF S-180. Briefly: Anticancer activity against […] cells xenografted in BALB/c nude mouse assessed as reduction in tumor weight at 5 mg/kg, po measured after 21 days relative to vehicle control. It is filed as functional. Details: scale not given: the % may be the effect or the level left. The method in brief:
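Male mice, 4 weeks old, given s.c. flank S180 mouse sarcoma cells (3 x 10^6). From day 2, 10 mice per group received saline vehicle, oral drug at 5 mg/kg, or i.p. drug at 1 mg/kg, each dissolved in saline. Therapy ran 21 days; tumor weight and body weight were recorded.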

In data set [14] the target is T1, Signal transducer and activator of transcription 3. The conditions noted are these: 5 uM.

The source made the active and inactive calls. The calls are words filed in the database; no cut-off is given here.

T1 sequence (P40763 whole entry): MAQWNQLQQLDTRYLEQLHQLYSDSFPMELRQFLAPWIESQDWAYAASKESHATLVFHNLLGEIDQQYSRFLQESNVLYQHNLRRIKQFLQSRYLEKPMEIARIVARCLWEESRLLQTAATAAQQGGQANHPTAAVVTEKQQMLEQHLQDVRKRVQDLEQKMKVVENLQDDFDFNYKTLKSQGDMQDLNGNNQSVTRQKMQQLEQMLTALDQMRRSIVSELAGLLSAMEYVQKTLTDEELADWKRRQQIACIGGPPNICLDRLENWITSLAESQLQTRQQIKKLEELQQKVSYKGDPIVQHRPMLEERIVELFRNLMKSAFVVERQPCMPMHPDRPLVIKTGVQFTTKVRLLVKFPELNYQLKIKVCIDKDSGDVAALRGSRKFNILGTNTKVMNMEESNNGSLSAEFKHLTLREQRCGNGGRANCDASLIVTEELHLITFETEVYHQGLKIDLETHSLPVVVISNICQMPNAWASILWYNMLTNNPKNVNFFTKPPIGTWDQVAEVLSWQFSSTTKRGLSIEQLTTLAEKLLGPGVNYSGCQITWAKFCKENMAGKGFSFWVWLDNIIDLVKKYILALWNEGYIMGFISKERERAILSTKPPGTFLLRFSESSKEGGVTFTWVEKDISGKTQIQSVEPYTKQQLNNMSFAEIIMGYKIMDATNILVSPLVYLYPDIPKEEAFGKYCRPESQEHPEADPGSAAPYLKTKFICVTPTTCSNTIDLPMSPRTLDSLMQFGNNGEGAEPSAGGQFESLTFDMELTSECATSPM

For `NS(=O)(=O)c1cccc2c1C(=O)C=C(Nc1ccccc1N1CCNCC1)C2=O`, in data set [1], the inhibition entry is “Active”. For the same molecule, the half-life in data set [2] was 42.6 min. For the same molecule, the result in data set [3] and in data set [6] was Active. Moreover, the IC50 – broadly, the concentration needed to halve the response being measured – in data set [4] was 2800 nM; in data set [7], 420 nM. The Activity entry in data set [5] is listed as “Non-Toxic”; in data set [11], 70%; in data set [12] it was 1.68%; in data set [13], 72.74%. Also, the inhibition entry in [8] was “inactive”. For the same molecule, the Cmax (as a rule, the peak of the concentration-time curve) in [9] amounted to 359 ng/mL. The “Ratio IC50” value in data set [10] turned out to be 184. Besides, the inhibition entry in data set [14] is “Tde”.
